# Screening data from PubChem.
# The list is not random: actives were taken first. Their share in the collection is about 4.8%.
# Jurkat NFkB inh – inhibitors of the PMA/ionomycin-induced NF-kB reporter in Jurkat cells; PMA/ionomycin-induced NF-kB luciferase reporter, luminescence; inhibition, % at 4 µM; 330,000 compounds, 0.53% hits; AID 435003; in the data active = inhibition above about 50%
# HSF1 inhib – HSF1 inhibition | 300,000 compounds, 0.77% hits | AID 2098 | NIH3T3-HGL HSE-luciferase, MG132-induced, luminescence 8 h; stronger effect = lower value | activity change, negative = inhibition, % at 7.5 µM (by protocol);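 active = more than half of replicate wells show activity change below -50%, luminescence cut by over half; inconclusive = some wells, but at most half, below -50%; inactive = no replicate well below -50%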;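 also: luciferase reports HSF-1 transcriptional activity via heat shock element; 0% = median of DMSO wells and -100% = zero luminescence signal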
# 697 NFkB inh – lowers PMA/ionomycin-induced NF-kB signal in 697 B cells | 330,000 compounds, 0.33% hits | inhibition, % at 4 µM | AID 435022 | 697 B-cell NF-kB luciferase reporter, 16 h; in the data active = inhibition above about 35%
# HSF1 activator – increases HSF-1 driven luciferase reporter signal | activation, % at 9 µM | 300,000 compounds, 1.7% hits | NIH3T3-HGL HSF-1 luciferase reporter, MG132, 8 h; 100% = twice DMSO control signal;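 active = mean replicate activation of at least 50% with a set share of replicates each reaching 50%; inconclusive = only one of those two conditions met; inactive = mean below 50% and too few replicates reaching it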;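 also: 0% = median of the neutral control wells and 100% = twice that signal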
# T cruzi repl – T. cruzi replication inhibition; T. cruzi beta-gal in NIH3T3, luminescence, 90 h; inhibition, % (no concentration beside the values); 300,000 compounds, 1.4% hits;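 active = mean inhibition across valid replicates above about 55%, limit read from the data; inconclusive = mean below that limit but half or more replicates reach it; inactive = mean below it, under half of replicates reach it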;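 also: signal also drops with host cell toxicity which is not excluded here; 0% = plate median of DMSO wells and 100% = zero luminescence signal; higher percent means less beta-gal luminescence so fewer parasites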
#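 Read-out: Parasite load inhibition, % | Test system: Mouse NIH/3T3 fibroblasts infected with β-gal-expressing T. cruzi Tulahuen C4 | Amount: 5,000 cells/well | Medium: DMEM, 2% fetal bovine serum | Signal: GalScreen β-gal luminescence, detergent lysis, 60 min | Timing: 3 h attach, ≥90 h co-culture | Also added: Tulahuen C4 trypomastigotes, 5000/well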
# GPR7 antag – blocks human GPR7 receptor signaling; P48145; GPR7-expressing cells, fluorescence antagonist assay; inhibition, % at 4.4 µM; 290,000 compounds, 1.1% hits; in the data active = inhibition above about 16%, passing the limit was not always enough;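 also: cells stimulated with the agonist NPW; 0% = agonist with vehicle and 100% = vehicle without agonist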
# Target sequence (P48145 whole entry, looked up): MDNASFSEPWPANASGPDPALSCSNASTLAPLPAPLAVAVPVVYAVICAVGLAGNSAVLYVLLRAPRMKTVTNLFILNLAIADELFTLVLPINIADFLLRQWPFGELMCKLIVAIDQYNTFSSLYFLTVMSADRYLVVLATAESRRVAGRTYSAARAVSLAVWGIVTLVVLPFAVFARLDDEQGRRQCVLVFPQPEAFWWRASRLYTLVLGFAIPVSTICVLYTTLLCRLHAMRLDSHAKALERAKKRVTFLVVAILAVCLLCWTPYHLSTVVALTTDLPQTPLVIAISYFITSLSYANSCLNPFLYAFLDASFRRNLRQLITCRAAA
# Jurkat NFkB conf – inhibitors of the PMA/ionomycin-induced NF-kB reporter in Jurkat cells, retest. 2,700 compounds, 27% hits. shares compounds with Jurkat NFkB inh. inhibition, % at 4 µM. Jurkat NF-kB luciferase, 16 h;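 active = inhibition reaching about 45% at 4 µM in either replicate, limit read from the data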;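 also: plate controls were PMA/ionomycin stimulated DMSO wells for no effect and unstimulated DMSO wells for full effect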
# * = called active by the depositor; ? = inconclusive; / = not tested or not shown.
SMILES,Jurkat NFkB inh,HSF1 inhib,697 NFkB inh,HSF1 activator,T cruzi repl,GPR7 antag,Jurkat NFkB conf
O=C(NC1CCOCC1)C1CCC(=O)N(Cc2cccc(C(F)(F)F)c2)C1 (stereo not given),0,-1,-10,-4,-20,-6,/
CCOC(=O)c1ccc(-n2c(CN3CCC(O)CC3)nc3ccc([N+](=O)[O-])cc3c2=O)cc1,-5,4,5,2,-8,-7,/
CCC(CO)Oc1cc(NC(=O)c2ccc(C)cc2)c2ncn(C(C)C)c2c1 (stereo not given),12,/,15,/,/,/,/
C=CCn1c(Oc2cc(C)ccc2C)nc2c1c(=O)n(C)c(=O)n2C,54*,-2,-11,-13,-4,4,16
CC(=C/c1ccccc1)/C=N/NC(=O)c1cccs1,-171,14,-206,55*,/,-6,-102
Cc1c(C(=O)OC2CCC(C)CC2)[nH]c2c1C(=O)CCC2 (stereo not given),-215,17,-218,31,13,-8,-120
C=CCNC(=O)c1ccc2c3n(nc2c1)-c1ccccc1CO3,-154,5,-167,10,8,/,-71
CCOC(=O)c1cc(CC)sc1NC(=O)c1cccc(N2C(=O)CCC2=O)c1,57*,1,-68,-16,-2,0,8
N#Cc1nc(COc2ccc(Cl)cc2)oc1N1CCCCCC1,7,/,6,/,/,-9,/
O=C(/C=C/c1ccccn1)c1cc(Cl)cc(Cl)c1O,67*,9,-11,-9,-10,-9,29
Cc1noc2ncnc(Sc3ccccc3Cl)c12,6,24,15,23,45,-3,/
CN1/C(=C/c2cccc[n+]2C)Sc2ccccc21,71*,-5,13,11,63*,-11,6
O=C(Nc1ccc(OC(F)(F)F)cc1)C1CCCCN1S(=O)(=O)c1ccccc1 (stereo not given),8,/,-32,/,/,/,/
COc1ccc(C(=O)NCCSc2ccccc2)cc1,-212,20,-204,43,1,-2,-99
O=C(Nc1ccccc1)Nc1ccc(Cl)nc1Cl,-21,20,-40,12,-10,/,/
Cc1ccc2nc(SCc3ccc([N+](=O)[O-])cc3)nc(C)c2c1,-11,/,-18,/,/,-4,/
CCCCC(Sc1nc(C)c(Cc2ccccc2)c(=O)[nH]1)C(=O)O (stereo not given),-1,3,-8,3,-12,-7,/
CC1CCN(C(=O)COc2ccc3ccccc3c2Br)CC1,-11,7,-20,12,9,-9,/
CC1(C)Cc2c(sc(NC(=O)COc3cccc4ccccc34)c2C#N)C(C)(C)N1,87*,-7,-17,-15,9,-8,62*
O=C(O)CSc1ncnc2sc(-c3ccccc3)cc12,5,1,-18,6,2,10,/
CN(Cc1nc2ccccc2c(=O)[nH]1)C(=O)c1ccc(S(=O)(=O)N2CCCC2)cc1,4,/,-11,/,/,/,/
Cn1nc(-c2ccccc2F)c2cc(C(=O)Nc3ccc4c(c3)OCCO4)sc21,-5,9,13,20,22,2,/
COc1ccc(/C=C(/NC(=O)c2ccccc2)c2nc3ccccc3[nH]2)cc1OC,-7,-1,-6,11,3,-5,/
COc1ccccc1NC(=O)c1nc[nH]c1C(=O)Nc1ccccc1OC,51*,-4,-13,6,1,-8,10
C#CCOCCOCCOCCNc1nc(N2CCN(C(=O)CCCCCCCCCCNC(=O)Cn3cc(CCCCCN)nn3)CC2)nc(N2CCN(C(=O)CCCCCCCCCCNC(=O)Cn3cc(C[C@@H](C)O)nn3)CC2)n1,8,/,-19,/,/,/,/
SMILES,Jurkat NFkB inh,HSF1 inhib,697 NFkB inh,HSF1 activator,T cruzi repl,GPR7 antag,Jurkat NFkB conf
COc1ccc(NC(=O)c2ccc(COc3ccccc3OC)o2)cc1OC,-11,3,-15,-20,-9,5,/
CC(=O)/C(=N/Nc1ccc([N+](=O)[O-])cc1)N1CCCc2ccccc21,26,5,3,21,9,-7,/
O=C(N/N=C\c1cc(Br)ccc1O)c1ccc(S(=O)(=O)N2CCCCC2)cc1,54*,-6,-26,-15,59*,-13,32
Cc1c(C(=O)OCCOC(C)C)[nH]c2c1C(=O)CC(c1ccco1)C2 (stereo not given),60*,-27,-18,-33,1,18,36
CC(=O)N1CCOc2ccc(S(=O)(=O)N3CCN(c4cc(C)ccc4C)CC3)cc21,9,6,-17,-1,1,0,/
CCCC1(C(=O)OC)NC(c2ccc(OC)cc2OC)C2C(=O)N(c3cccc(C(C)=O)c3)C(=O)C21 (stereo not given),4,-3,-16,-8,20,-3,/
O=C(COc1ccccc1CNCc1ccccc1)Nc1ccccc1,12,10,14,31,-1,13,/
CC(C)Cc1cc(CNC(=O)C2CCC(=O)N(Cc3cccc(C(F)(F)F)c3)C2)on1 (stereo not given),4,5,-1,-8,7,-5,/
COc1cc(Nc2ccc(C)cc2)c([N+](=O)[O-])nc1[N+](=O)[O-],58*,-11,-52,-8,60*,5,50*
COc1ccccc1CNC(=O)C1CC(c2cccc([N+](=O)[O-])c2)=NO1 (stereo not given),55*,-1,-6,5,6,12,13
Cc1noc(C)c1COC(=O)c1cccc(S(=O)(=O)N2CCOCC2)c1,18,3,13,-10,-8,/,/
CCOC(=O)C1CCN(C(=O)COc2ccc(S(=O)(=O)N3CCOCC3)cc2C)CC1,-2,6,10,12,-13,-1,/
CC(=O)Nc1ccc(OCCC[n+]2ccccc2)cc1,7,/,-3,/,0,4,/
CCOC(=O)c1oc2ccc(OC)cc2c1NC(=O)CN1CCN(C)CC1,-8,-4,-6,-5,5,-4,/
CCOc1cc(/C=N/NC(=S)Nc2ccccc2C(F)(F)F)ccc1OCC(=O)N1CCOCC1,-2,10,-15,-16,4,-1,/
COC(=O)c1[nH]c2c(c1C)C(=O)CC(c1cccs1)C2 (stereo not given),56*,-39,0,-44,12,3,54*
BrC(=C\c1ccccc1)/C=N/Nc1nc2ccccc2[nH]1,-13,6,-35,-2,-17,-6,/
O=C(NNC(=O)c1ccccc1F)c1ccc(S(=O)(=O)N2CCCCC2)cc1,13,/,7,/,/,/,/
COc1cc(/C=C/[N+](=O)[O-])ccc1OCc1cccc(C(=O)O)c1,69*,-14,-58,-23,-26,-10,43
Cc1ccnc2nc(C(=O)Nc3ccc(S(=O)(=O)N4CCCC4)cc3)nn12,2,4,4,29,-39,-8,/
O=C(CCCc1ccccc1)Nc1cccc([N+](=O)[O-])c1,-53,4,-18,16,7,17,/
CCn1c(SCc2c(Cl)cccc2Cl)nc2nc3c(cc2c1=O)CCCC3,55*,1,-1,-13,29,/,18
Cc1ccccc1S(=O)(=O)Nc1nc2ccccc2nc1N1CCc2ccccc2C1,-166,42,-135,71*,18,-3,-90
Cc1no[n+]([O-])c1COc1ccc(/C=N/n2nnnc2N)cc1,50*,-5,-11,4,-9,16,14
